The values that follow come from ChEMBL document CHEMBL4118256, “Second Generation of Mannich Base-Type Derivatives with in Vivo Activity against Trypanosoma cruzi” (J Med Chem, 2018).

Data set [1] concerns Trypanosoma cruzi. Briefly: Trypanocidal activity against Trypanosoma cruzi TINF/CH/1956/Tulahuen DTU 6 epimastigotes after 48 hrs by resazurin dye based assay. Type of data set: functional, organism-based. The following applies: TINF/CH/1956/Tulahuen DTU 6, 48 h. The essentials:
(§1)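 Exponential-phase epimastigotes were seeded at 5×10^5 mL^-1 with compounds at 100–0.2 µM (DMSO 0.01% v/v) at 28 °C. After 48 h, resazurin was added for another 24 h. SDS was then added and absorbance read at 570 and 600 nm.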
(In general: Alamar Blue is a resazurin reagent that responds to reducing activity.)

Data set [2] is described as follows: Selectivity index, ratio of IC50 for African green monkey Vero cells to IC50 for Trypanosoma cruzi MHOM/Pe/2011/Arequipa DTU 5 epimastigotes. Type of data set: toxicity. The conditions noted are these: read-out: Ratio IC50. The essentials: (§2)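 SI is Vero IC50 divided by the IC50 for the stated parasite form. For Vero cytotoxicity, cells were seeded at 1.25×10^4 mL^-1 with compounds at 1000–1 µM, incubated 48 h, then given resazurin for a further 24 h (72 h total), with absorbance read at 570/600 nm. Triplicate, four determinations.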

Data set [3] concerns Vero. Put plainly: Cytotoxicity against African green monkey Vero cells assessed as reduction in cell viability after 72 hrs by resazurin dye based assay. The conditions noted are these: Chlorocebus sabaeus. The essentials: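 Vero monkey kidney cells grown at 37 °C, 5 % CO2, in RPMI with 10 % heat-inactivated FBS. Seeded at 1.25 × 10^4 mL-1 with compound at 1000 to 1 µM (DMSO 0.01 % v/v). After 48 h, resazurin added for a further 24 h, then SDS. Absorbance read at 570/600 nm. IC50 from triplicates in four separate determinations.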

Data set [4] in a line: Selectivity index, ratio of IC50 for African green monkey Vero cells to IC50 for Trypanosoma cruzi IRHOD/CO/2008/SN3 DTU 1 epimastigotes. Type of data set: toxicity. The conditions noted are these: read-out: Ratio IC50. Put shortly: as §2
For data set [5], the system named is Trypanosoma cruzi. Briefly: Trypanocidal activity against Trypanosoma cruzi MHOM/Pe/2011/Arequipa DTU 5 epimastigotes after 48 hrs by resazurin dye based assay. Type of data set: functional, organism-based. The conditions noted are these: MHOM/Pe/2011/Arequipa DTU 5, 48 h. The essentials:
as §1

Data set [6] is described as follows: Selectivity index, ratio of IC50 for African green monkey Vero cells to IC50 for Trypanosoma cruzi TINF/CH/1956/Tulahuen DTU 6 epimastigotes. Type of data set: toxicity. The following applies: read-out: Ratio IC50. The essentials:
as §2

For data set [7], the system named is Trypanosoma cruzi. Briefly: Trypanocidal activity against Trypanosoma cruzi IRHOD/CO/2008/SN3 DTU 1 epimastigotes after 48 hrs by resazurin dye based assay. Type of data set: functional, organism-based. The following applies: IRHOD/CO/2008/SN3 DTU 1, 48 h. Put shortly:
as §1

Data set [8] is described as follows: Selectivity index, ratio of IC50 for African green monkey Vero cells to IC50 for Trypanosoma cruzi IRHOD/CO/2008/SN3 DTU 1 amastigotes infected in African green monkey Vero cells. Type of data set: toxicity. The conditions noted are these: read-out: Ratio IC50. Put shortly:
as §2

Data set [9] is described as follows: Selectivity index, ratio of IC50 for African green monkey Vero cells to IC50 for Trypanosoma cruzi IRHOD/CO/2008/SN3 DTU 1 trypamastigotes derived from infected Balb/c albino mouse. Type of data set: toxicity. The conditions noted are these: read-out: Ratio IC50. Put shortly:
as §2

Data set [10] relates to Trypanosoma cruzi. Briefly: Trypanocidal activity against Trypanosoma cruzi IRHOD/CO/2008/SN3 DTU 1 amastigotes infected in African green monkey Vero cells after 72 hrs by Giemsa-staining based microscopic assay. Type of data set: functional, organism-based. The conditions noted are these: IRHOD/CO/2008/SN3 DTU 1, Vero. The essentials:
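Vero cells were seeded at 1×10^4/well on coverslips. After 24 h they were infected with culture-derived trypomastigotes (MOI 1:10, 24 h), then washed. Compounds were added at 100–0.2 µM (DMSO 0.01% v/v) for 72 h at 37 °C, 5% CO2. Slides were methanol-fixed and Giemsa-stained; amastigotes and infected cells were counted over 500 host cells. IC50 was derived by curve fitting; triplicate wells, four separate determinations.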

Data set [11] relates to Trypanosoma cruzi. Put plainly: Trypanocidal activity against Trypanosoma cruzi IRHOD/CO/2008/SN3 DTU 1 trypamastigotes derived from infected Balb/c albino mouse after 24 hrs by resazurin dye based assay. The conditions noted are these: IRHOD/CO/2008/SN3 DTU 1, 24 h. Type of data set: functional, organism-based. Put shortly: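 Bloodstream trypomastigotes taken from mice at peak parasitaemia were seeded at 2×10^6 mL^-1 in RPMI with 10% FBS. Compounds were added at 50–0.2 µM and incubated 24 h at 37 °C, 5% CO2, then with resazurin for 4 h. SDS was added and absorbance read at 570/600 nm. IC50 was fitted; triplicate, four separate determinations.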

With `O=C(CCN1CCN(c2ccc([N+](=O)[O-])cc2)CC1)c1ccc(F)cc1`, the half-maximal inhibitory concentration (IC50) in data set [1] stood at 78.1 µM; in data set [3], 110 µM; in data set [5], 65.8 µM; in [7], 54.5 µM. Further, the selectivity ratio in data set [2] was 1.7; in data set [4] it was 2; in [6], 1.4.
In the case of `COc1ccc(C(=O)CCN2CCN(c3ccc([N+](=O)[O-])cc3)CC2)cc1OC`, the IC50 in [1] is 105 µM; in data set [3], 105 µM; in data set [5], 94.5 µM; in data set [7] it was 174 µM. Besides, the figures for the selectivity ratio in [2], in data set [4] and in data set [6] were 1.1, 0.6 and 1, respectively.
Consider `O=C(CCN1CCN(c2ccc(F)cc2)CC1)c1ccc(F)c(Cl)c1`, for which the half-inhibitory concentration (IC50) in data set [1] is 37.1 µM; in data set [3] it was 185 µM; in [5], 25.3 µM; in data set [7], 41.6 µM. In addition, the selectivity ratio is 7.3 in [2], 4.5 in data set [4] and 5 in data set [6].
For `O=C(CCN1CCN(c2ccc([N+](=O)[O-])cc2)CC1)c1ccc(Cl)c(F)c1`, the IC50 in data set [1] was 15.5 µM; in [3] it was 89.2 µM; in data set [5], 23.8 µM; in data set [7], 32.4 µM. Further, the selectivity ratio worked out at 3.8 in data set [2], 2.8 in data set [4] and 5.7 in data set [6].
As for `Cc1ccc(C(=O)CCN2CCN(c3ccc([N+](=O)[O-])cc3)CC2)cc1`, the selectivity ratio came to 9.8 in data set [8]; 8.3 in [2]; 9.3 in data set [9]; 12.9 in data set [4]; 5.1 in data set [6]. Besides, the IC50 stood at 46.2 µM in data set [1]; 235 µM in data set [3]; 24 µM in [10]; 28.4 µM in [5]; 25.3 µM in [11]; 18.2 µM in data set [7].
With `O=C(CCN1CCN(c2ccc(Cl)cc2)CC1)c1ccc(C(F)(F)F)cc1`, the IC50 in data set [1] was found to be 39.1 µM; in data set [3] it was 54.2 µM; in data set [5], 52.7 µM; in data set [7] it was 38.2 µM. Also, the selectivity ratio amounted to 1 in data set [2], 1.4 in data set [4] and 1.4 in data set [6].
As to `O=C(CCN1CCN(c2ccc(C(F)(F)F)cc2)CC1)c1ccccc1`, the IC50 was 24.9 µM in data set [1], 15.7 µM in data set [3], 12.8 µM in [5] and 16.2 µM in data set [7]. The selectivity ratio in [2] was 1.2; in data set [4], 1; in data set [6] it was 0.6.
With `Cc1ccc(C(=O)CCN2CCN(c3ccc(F)cc3)CC2)cc1`, the 50% inhibitory concentration (IC50) in data set [1] is 25 µM; in [3], 55.4 µM; in data set [5], 43.5 µM; in [7] it was 78.8 µM. Also, the figures for the selectivity ratio in data set [2], in data set [4] and in [6] were 1.3, 0.7 and 2.2, respectively.
Regarding `O=C(CCN1CCN(c2ccc(F)cc2)CC1)c1ccc(Cl)c(F)c1`, the IC50 in [1] was determined as 46.2 µM; in data set [3] it was 105 µM; in data set [5], 39.5 µM; in data set [7], 75.3 µM. The selectivity ratio worked out at 2.7 in data set [2], 1.4 in [4] and 2.3 in data set [6].
Consider `COc1ccc(N2CCN(CCC(=O)c3ccc(F)cc3)CC2)cc1`, for which the 50% inhibitory concentration (IC50) amounted to 38.9 µM in data set [1], 31.9 µM in data set [3], 24.5 µM in data set [5] and 22.2 µM in data set [7]. The selectivity ratio in [2] was determined as 1.3; in data set [4], 1.4; in data set [6] it was 0.8.
As to `O=C(CCN1CCN(c2ccc(C(F)(F)F)cc2)CC1)c1ccc(Br)cc1`, the IC50 is 28.5 µM in [1], 78.8 µM in [3], 30 µM in data set [5] and 28.3 µM in data set [7]. Further, the selectivity ratio in data set [2] came out at 2.6; in data set [4], 2.8; in [6], 2.8.
With `COc1ccc(C(=O)CCN2CCN(c3ccc(Cl)cc3)CC2)cc1OC`, the IC50 in [1] amounted to 36.6 µM; in data set [3] it was 185 µM; in data set [5], 90.3 µM; in data set [7], 43.9 µM. In addition, the values for the selectivity ratio in [2], in data set [4] and in data set [6] were 2.1, 4.2 and 5.1, respectively.
`COc1ccc(C(=O)CCN2CCN(Cc3ccccc3)CC2)cc1OC`: the IC50 in data set [1] stood at 46.2 µM; in [3], 47.5 µM; in data set [5] it was 29.5 µM; in data set [7], 55.2 µM. The selectivity ratio in [2] worked out at 1.6; in data set [4], 0.9; in [6], 1.
`COc1ccc(C(=O)CCN2CCN(c3ccc(C(F)(F)F)cc3)CC2)cc1OC`: the half-maximal inhibitory concentration (IC50) in [1] is 33.9 µM; in data set [3], 242 µM; in data set [5] it was 59 µM; in data set [7] it was 27.8 µM. The selectivity ratio in data set [2] was 4.1; in [4], 8.7; in data set [6] it was 7.2.
For `COc1ccc(C(=O)CCN2CCN(Cc3cccc(C)c3)CC2)cc1OC`, the IC50 in data set [1] turned out to be 28.4 µM; in [3] it was 52 µM; in [5] it was 19.4 µM; in [7] it was 24.1 µM. Moreover, the selectivity ratio in data set [2] came out at 2.7; in [4], 2.2; in data set [6], 1.8.
For `O=C(CCN1CCN(c2ccc(Cl)cc2)CC1)c1ccc(F)c(Cl)c1`, the half-maximal inhibitory concentration (IC50) was found to be 29.1 µM in [1], 114 µM in [3], 45.5 µM in [5] and 29.5 µM in data set [7]. Also, the selectivity ratio in [2] is 2.5; in [4] it was 3.9; in [6] it was 3.9.
With `COc1ccc(C(=O)CCN2CCN(c3ccc(C(F)(F)F)cc3)CC2)cc1`, the IC50 in data set [1] came to 44 µM; in [3] it was 135 µM; in data set [5], 72.9 µM; in data set [7], 32.3 µM. Also, the selectivity ratio turned out to be 1.9 in data set [2], 4.2 in data set [4] and 3.1 in [6].
In the case of `Cc1ccc(C(=O)CCN2CCN(c3ccc(C(F)(F)F)cc3)CC2)cc1`, the concentration for half-maximal inhibition (IC50) in [1] is 22.5 µM; in [3], 140 µM; in [5], 14.2 µM; in data set [7] it was 17.6 µM. Moreover, the selectivity ratio in [2] worked out at 9.8; in data set [4], 7.9; in [6] it was 6.2.
Consider `O=C(CCN1CCN(c2ccc(F)cc2)CC1)c1ccc(C(F)(F)F)cc1`, for which the half-maximal inhibitory concentration (IC50) in [1] came out at 60.3 µM; in data set [3], 28.5 µM; in [5] it was 36.9 µM; in data set [7], 66.4 µM. Moreover, the selectivity ratio in data set [2] came to 0.8; in data set [4], 0.4; in data set [6], 0.5.

In general, IC50 refers to the concentration needed to halve the response being measured.
